The text below walks through data of the EternaBench riboswitch data.

In this series the test system is MS2 coat protein. Put plainly: apparent Kd, MS2 coat protein; higher = weaker binding; RNA-MaP array; FMN 200 µM where present. The method in brief: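 Two titrations, one without ligand and one with constant ligand, were run with SNAP-549-labelled MS2 coat protein from 0.7 or 1.5 nM, doubling to 3 µM. The targets were designs transcribed by stalled E. coli RNA polymerase on Illumina sequencing-chip clusters, in 100 mM Tris-HCl pH 7.5, 80 mM KCl, 4 mM MgCl2, BSA, DTT, yeast tRNA and Tween-20. The apparent Kd is the median of filtered per-cluster binding-curve fits, with green signal normalised to red-channel RNA signal and control-cluster median Fmax.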

[1] abbreviates: designed as: OFF switch for flavin mononucleotide, no ligand.
The mark [2] stands for this setting: ligand present: flavin mononucleotide, designed as: OFF switch for flavin mononucleotide.
Setting [3] is: designed as: ON switch for flavin mononucleotide, no ligand.
[4] abbreviates: ligand present: flavin mononucleotide, designed as: ON switch for flavin mononucleotide.

The apparent Kd is the concentration giving half-maximal binding under the conditions of the assay. As to “AACAGUACAGGAUAUACAUGAGGAUCACCCAUGUGAUAAUUAAGUGGCGUACCACAAAGUAGAAGGGUACUGGA”, the “apparent Kd” value reads like this: under setting [1], 37.9 nM; under setting [2], 153 nM.
The matching figures for “GCCUUAUCGGUCAGGAUAUACACCCGCCAGUUGUUGUAGAAGGGACAUGAGGAUCACCCAUGUACAUUACAUUG”: 21.2 nM and 33.8 nM.
For “GUCACUAGAGGAUAUACAAUGGUAUAUGAUCCUAGAGACAUACAUGAGGAUCACCCAUGUAGAAGGCUAGUAUU”, in that order: 64.6 nM and 43.5 nM.
For “AAUUCAAACAGAGGAUAUUGUUUAUCUCUAUUGCAAGAAGGCUGAUCUUACUACCCACUUAUGAAACAUGAGGAUCACCCAUGU”, the “apparent Kd” value under setting [3] was 34.6 nM and the “apparent Kd” value under setting [4] was determined as 30.1 nM.
As to “CUAUGAGCGAUAGGAUAUACUGAGAUUGAAUGGGUAGAAGGAUCGAUCGUGUAGAAGACAUGAGGAUCACCCAUGUUACGGGCC”, the “apparent Kd” value came out at 73.9 nM under setting [3] and 93.5 nM under setting [4].
“AUGAUUAUAUUAUACAUGAGGAUCACCCAUGUUAUAAGUCAUGAGGAUAUGGUAUUGUAGUUAUUCCAGAAGGCAUUUAACUUA”: the “apparent Kd” value reads like this: under setting [3], 7.02 nM; under setting [4], 5.79 nM.
As for “AGCAAGUCAGGAUAUGCGAAGUCAGGACACACACUGACGAAGCAGAAGGGACAUGAGGAUCACCCAUGUAAGCA”, the “apparent Kd” value is, setting by setting: under setting [1], 29.1 nM; under setting [2], 42.9 nM.
As to “AGCUACGUUUCGUAGCAGUGUCAUCGAGAAGGCCUCAUUACAUGAGGAUCACCCAUGUGGACAUGGGAGGAUAUCGAUGAUACA”, the “apparent Kd” value under setting [3] turned out to be 487 nM and the “apparent Kd” value under setting [4] was 212 nM.
On to “AUCAGUCCGUAGAAGGGUGACAUGAGGAUCACCCAUGUGCCGUGUGCAUUUAUGCCUCCACGGCCACAGGAUAUACGGAGUCGA”, for which the “apparent Kd” value runs as follows: under setting [3], 89 nM; under setting [4], 22.6 nM.
With “ACAUGAGGAUCACCCAUGUGAUGAUCUUCCAUGUCAUAUUUCAGAAGGCACGCAUGUUUAAUGAGUGAGGAUAUGGAAUAUGCG”, the “apparent Kd” value came to 802 nM under setting [1] and 553 nM under setting [2].
On to “AAAAAGUCAGGAUAUACAAAAGUGCGAAAGCACAAAAGGAAACAUGAGGAUCACCCAUGUAGAAGGGACAAGAA”, for which the “apparent Kd” value came to 32.6 nM under setting [1] and 27.5 nM under setting [2].
For “GUAGAGUAAGGAUAUGGUGAAUAGGAUAGAAUGGUUAGAAAUCAGAAGGUACAUGAGGAUCACCCAUGUAAUGU”, the “apparent Kd” value under setting [1] worked out at 23 nM and the “apparent Kd” value under setting [2] worked out at 22.4 nM.
On to “AAGUAGGGAGGAUAUACAUAGAUACAGAUUCAUGUGGAACUACAUGAGGAUCACCCAUGUAGAAGGCCCUAAUA”, for which the “apparent Kd” value under setting [1] amounted to 27.2 nM and the “apparent Kd” value under setting [2] worked out at 102 nM.
For “AGCUACGUUUCGUAGCAGCUAGGUGAGGAUAUCCACUCGACAUGAGGAUCACCCAUGUAAACAUGGGAGAAGGCGCCUAGAAAG”, the “apparent Kd” value under setting [3] came out at 84.9 nM and the “apparent Kd” value under setting [4] came to 10.6 nM.
Turning to “CUAUUUUGUGCCUCAUUUACAUGAGGAUCACCCAUGUUAACUUAGGAUAUAUUUAUAUUGUUAGAGUAGAAGGAAGUACAAUUU”, the “apparent Kd” value is, setting by setting: under setting [1], 83.5 nM; under setting [2], 55.9 nM.
For “CGUGACGACAUAGGAUAUUGAUACAUGAGGAUCACCCAUGUCACCCAUUUAUAUAUUAGUGAUGACAAGAAGGAUGUGGUCACG”, the “apparent Kd” value runs as follows: under setting [3], 33.3 nM; under setting [4], 7.13 nM.
For “CAGUACUGAGGAUAUACAUGAGGAUCACCCAUGUGAAUAGCAUAGGAAACUAUGCUAUGUAGAAGGCAGUACUG”, the “apparent Kd” value reads like this: under setting [1], 14.1 nM; under setting [2], 22.6 nM.
Take “CCAUAUAAAUAAGGAUAUUAAGUUGAUUAUCCUCAAACAUGAGGAUCACCCAUGUAUAGUCUUAUUAAGAAGGUAUAGUGUUGG”: the “apparent Kd” value reads like this: under setting [3], 608 nM; under setting [4], 545 nM.
As for “UUUUUACAUGAGGAUCACCCAUGUCAGGAUAUGUUUAUAUUUUAUUAUUUUAUUUUUUACAGAAGGGACUAUUA”, the “apparent Kd” value by setting is: under setting [1], 136 nM; under setting [2], 66.6 nM.
Take “AUCAUGAGAGGAUAUACAUGAGGAUCACCCAUGUGGUAAACACCAUGAGCUCAAUUACGUAGAAGGCUCAUUUG”: the “apparent Kd” value runs as follows: under setting [1], 26.4 nM; under setting [2], 45.6 nM.
The matching figures for “AUGUUAUAUGAAGGAUAUACUUAACAUGAGGAUCACCCAUGUGGUGUUGUGAGUGAGUGAGUUUAGUAGAAGGUCAAUUCUUUU”: 256 nM and 263 nM.
“GCGCUUAUACAGAAGGCCAUAUACAUGAGGAUCACCCAUGUUAUUUGGUGGAGGAUAUGUUUUUUAUUACAGGUAGUUGAGCGC”: the “apparent Kd” value under setting [3] turned out to be 7.42 nM and the “apparent Kd” value under setting [4] turned out to be 5.91 nM.
For “GCGGUUACGGUUGGCACUUAGCGAGAGGAUAUGGUAAGCUGGACAUGAGGAUCACCCAUGUACUAUCAGAAGGCUCGAGCACGC”, the “apparent Kd” value by setting is: under setting [3], 7.94 nM; under setting [4], 9.15 nM.
The matching figures for “ACAUACAUUCGAGGAUAUCGGUGAACAAAUUAACGAGAAGGCGAUAUAAGUUUUAAUCUUAUGAACAUGAGGAUCACCCAUGUA”: 26.4 nM and 24.3 nM.
Regarding “CCAUCAGCGGGCGUAUCGGUUGGACAUGAGGAUCACCCAUGUAGAAGGACAGGAGUAUUUCGGCUGUAGGAUAUACAUUUGGUG”, the “apparent Kd” value was 22.5 nM under setting [1] and 52.7 nM under setting [2].
For “GCGAGUAAAGCAGGAUAUCUAUUGUCUCUGUAACAUGAGGAUCACCCAUGUAGAGAAGGGCUUAGUCAUACAAUUCGAACUCGC”, in that order: 7.86 nM and 7.32 nM.
The matching figures for “UCCGCGCGCGUAGGAUAUACAUGAGGAUCACCCAUGUACCCAUAUGGCUUCCUGAAUCUUGCAAUGUAGAAGGACGCCCGUGGG”: 35.8 nM and 36.1 nM.
For “CGAUAUUAUGCAGGAUAUCUUCCUUGAAUGAGGAGAGAAGGGCAUAGGGAGACAUAAGCCUUAUUACAUGAGGAUCACCCAUGU”, in that order: 10.7 nM and 8.83 nM.
With “GCCAUCGGGUGAGGAUAUAAAAUUAUAAUUAAAUUAGAAGGCACCUCAUAAGACAUGAGGAUCACCCAUGUAGUUAAGAUGGCA”, the “apparent Kd” value was 87.6 nM under setting [3] and 29.5 nM under setting [4].
On to “CAUGAUUGGGAAGGAUAUUGACCUAGUUAGUGCCGAGAAGGUCCCUUUCACAUGAGGAUCACCCAUGUGAGACUGGUGUUCGAG”, for which the “apparent Kd” value under setting [1] stood at 26.5 nM and the “apparent Kd” value under setting [2] was 50.4 nM.
Take “AGGAGACAUGAGGAUCACCCAUGUGCGAGGUGAAGAGGAUAUAGAAGAAGAAGAAAGAAACUAGAAGGCUUAAAAA”: the “apparent Kd” value reads like this: under setting [3], 220 nM; under setting [4], 244 nM.
For “GGUACCAUCACAGGAUAUGCUUUUCUUUGGGAAGCAGAAGGGUGUAACAUGAGGAUCACCCAUGUGGUGCCAGGGCGUGAGCCC”, in that order: 182 nM and 14.7 nM.
As to “AUAUUAAGUGUGAGGAUAUGCUGGUCCUUGGAUCAGCAGAAGGCACAUGAGGAUCACCCAUGUAAUAUAUUUAU”, the “apparent Kd” value was 90.4 nM under setting [1] and 349 nM under setting [2].
Regarding “GCACAUGGCAUAGGAUAUAGAACUAUACAUUAUAUAGGUAGUGUCACAACACUAGAAGGAUGAAACAUGAGGAUCACCCAUGUA”, the “apparent Kd” value came to 14.9 nM under setting [3] and 12.2 nM under setting [4].
In the case of “AUCCGCUCGUCAGGAUAUACGUCACUGCGUCAGCAGUGUGGUAAGAUCACAUGAGGAUCACCCAUGUAGAAGGGACGAGCUGAU”, the “apparent Kd” value amounted to 13.6 nM under setting [1] and 276 nM under setting [2].
For “AUCAGCGCGUCAGGAUAUACGUCACUGCGUCAGCAGUGUGGUAAGAUCACAUGAGGAUCACCCAUGUAGAAGGGACGAGCUGAU”, in that order: 12.8 nM and 307 nM.
